# Test results from ChEMBL document CHEMBL1629612, “Characterization and sequence analysis of extended-spectrum-{beta}-lactamase-encoding genes from Escherichia coli, Klebsiella pneumoniae, and Proteus mirabilis isolates collected during tigecycline phase 3 clinical trials” (2009).
# Experiments:
# Format in all cases: functional
# Klebsiella pneumoniae [1] = assay: Antimicrobial activity against Klebsiella pneumoniae expressing beta-lactamase SHV by Etest based on multiple determinants
# Procedure, shortened: (§1)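 Clinical isolates from tigecycline phase 3 trials were received as frozen primary cultures. Repeat isolates from one patient were riboprinted, and only the first of identical strains was kept. β-lactamase genes were assigned by PCR against control strains, plus isoelectric focusing. ESBL confirmation used Etest ESBL strips carrying ceftazidime or cefotaxime with clavulanic acid, read per the manufacturer's instructions.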
# Escherichia coli [2] = assay: Antimicrobial activity against Escherichia coli expressing beta-lactamase AmpC by Etest
# Procedure, shortened: (§2)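 Clinical isolates from tigecycline phase 3 trials were received as frozen primary cultures. Serial isolates from one patient were riboprinted, and only the first of identical strains was kept. β-Lactamase genes were assigned by PCR. ESBL confirmation used Etest ESBL strips carrying ceftazidime or cefotaxime, alone and combined with clavulanic acid, following the strip maker's instructions.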
# Proteus mirabilis [3] = assay: Antimicrobial activity against Proteus mirabilis expressing beta-lactamase AmpC by Etest; procedure, shortened: as §1
# Proteus mirabilis [4] = assay: Antimicrobial activity against Proteus mirabilis expressing extended-spectrum beta-lactamase by Etest based on single determinant; procedure, shortened: as §1
# Escherichia coli [5] = assay: Antimicrobial activity against Escherichia coli expressing beta-lactamase AmpC and extended-spectrum beta-lactamase by Etest; procedure, shortened: as §2
# Klebsiella pneumoniae [6] = assay: Antimicrobial activity against Klebsiella pneumoniae expressing beta-lactamase SHV by Etest based on single determinant; procedure, shortened: as §1
# Escherichia coli [7] = assay: Antimicrobial activity against Escherichia coli expressing beta-lactamase CTX and SHV by Etest; procedure, shortened: as §2
# Klebsiella pneumoniae [8] = assay: Antimicrobial activity against Klebsiella pneumoniae expressing beta-lactamase CTX by Etest based on single determinant; procedure, shortened: as §1
# Klebsiella pneumoniae [9] = assay: Antimicrobial activity against Klebsiella pneumoniae expressing beta-lactamase CTX by Etest based on multiple determinants; procedure, shortened: as §1
# Escherichia coli [10] = assay: Antimicrobial activity against Escherichia coli expressing beta-lactamase CTX by Etest based on single determinant; procedure, shortened: as §2
# Proteus mirabilis [11] = assay: Antimicrobial activity against Proteus mirabilis expressing extended-spectrum beta-lactamase by Etest based on multiple determinants; procedure, shortened: as §1
# Escherichia coli [12] = assay: Antimicrobial activity against Escherichia coli expressing beta-lactamase CTX by Etest based on multiple determinants; procedure, shortened: as §2
# Proteus mirabilis [13] = assay: Antimicrobial activity against Proteus mirabilis extended-spectrum beta-lactamase producing isolate by Etest; procedure, shortened: as §1
# Escherichia coli [14] = assay: Antimicrobial activity against Escherichia coli expressing beta-lactamase SHV by Etest; procedure, shortened: as §2
# Klebsiella pneumoniae [15] = assay: Antimicrobial activity against Klebsiella pneumoniae extended-spectrum beta-lactamase producing isolate by Etest; procedure, shortened: as §1
# Klebsiella pneumoniae [16] = assay: Antimicrobial activity against Klebsiella pneumoniae expressing extended-spectrum beta-lactamase and beta-lactamase AmpC by Etest; procedure, shortened: as §2
# Klebsiella pneumoniae [17] = assay: Antimicrobial activity against Klebsiella pneumoniae expressing beta-lactamase DHA by Etest; procedure, shortened: as §2
# Klebsiella pneumoniae [18] = assay: Antimicrobial activity against Klebsiella pneumoniae expressing beta-lactamase SHV and CTX by Etest; procedure, shortened: as §1
# Escherichia coli [19] = assay: Antimicrobial activity against Escherichia coli extended-spectrum beta-lactamase producing isolate by Etest; procedure, shortened: as §2
Structure (SMILES),MIC (Klebsiella pneumoniae [1]),MIC (Proteus mirabilis [3]),MIC (Proteus mirabilis [4]),MIC50 (Escherichia coli [5]),MIC90 (Escherichia coli [5]),MIC50 (Klebsiella pneumoniae [6]),MIC90 (Klebsiella pneumoniae [6]),MIC50 (Escherichia coli [7]),MIC90 (Escherichia coli [7]),MIC50 (Klebsiella pneumoniae [8]),MIC90 (Klebsiella pneumoniae [8]),MIC50 (Klebsiella pneumoniae [9]),MIC90 (Klebsiella pneumoniae [9]),MIC50 (Escherichia coli [10]),MIC90 (Escherichia coli [10]),MIC (Proteus mirabilis [11]),MIC50 (Escherichia coli [12]),MIC90 (Escherichia coli [12]),MIC50 (Proteus mirabilis [13]),MIC90 (Proteus mirabilis [13]),other results
CO/N=C(\C(=O)N[C@@H]1C(=O)N2C(C(=O)[O-])=C(C[N+]3(C)CCCC3)CS[C@H]12)c1csc(N)n1 [CEFEPIME],2 µg/mL,2 µg/mL,1 µg/mL,16 µg/mL,> 16 µg/mL,≤ 2 µg/mL,> 16 µg/mL,16 µg/mL,> 16 µg/mL,16 µg/mL,> 16 µg/mL,16 µg/mL,> 16 µg/mL,16 µg/mL,> 16 µg/mL,1 µg/mL,16 µg/mL,> 16 µg/mL,2 µg/mL,> 16 µg/mL,MIC (Escherichia coli [2]): 2 µg/mL; MIC (Escherichia coli [14]): 2 µg/mL; MIC50 (Klebsiella pneumoniae [15]): 8 µg/mL; MIC90 (Klebsiella pneumoniae [15]): > 16 µg/mL; MIC (Klebsiella pneumoniae [16]): 2 µg/mL
CO/N=C(\C(=O)N[C@@H]1C(=O)N2C(C(=O)O)=C(COC(C)=O)CS[C@H]12)c1csc(N)n1 [CEFOTAXIME],2 µg/mL,16 µg/mL,0.25 µg/mL,> 32 µg/mL,> 32 µg/mL,16 µg/mL,> 32 µg/mL,> 32 µg/mL,> 32 µg/mL,> 32 µg/mL,> 32 µg/mL,> 32 µg/mL,> 32 µg/mL,> 32 µg/mL,> 32 µg/mL,8 µg/mL,> 32 µg/mL,> 32 µg/mL,32 µg/mL,> 32 µg/mL,MIC (Escherichia coli [2]): 4 µg/mL; MIC (Klebsiella pneumoniae [17]): 2 µg/mL; MIC50 (Klebsiella pneumoniae [18]): > 32 µg/mL; MIC90 (Klebsiella pneumoniae [18]): > 32 µg/mL; MIC (Escherichia coli [14]): 4 µg/mL; MIC50 (Klebsiella pneumoniae [15]): > 32 µg/mL; MIC90 (Klebsiella pneumoniae [15]): > 32 µg/mL; MIC (Klebsiella pneumoniae [16]): 1 µg/mL; MIC50 (Escherichia coli [19]): > 32 µg/mL; MIC90 (Escherichia coli [19]): > 32 µg/mL
CC(C)(O/N=C(\C(=O)N[C@@H]1C(=O)N2C(C(=O)[O-])=C(C[n+]3ccccc3)CS[C@H]12)c1csc(N)n1)C(=O)O [CEFTAZIDIME],16 µg/mL,64 µg/mL,2 µg/mL,> 32 µg/mL,> 32 µg/mL,8 µg/mL,> 64 µg/mL,16 µg/mL,64 µg/mL,32 µg/mL,> 64 µg/mL,32 µg/mL,> 64 µg/mL,16 µg/mL,64 µg/mL,2 µg/mL,32 µg/mL,64 µg/mL,64 µg/mL,> 64 µg/mL,MIC (Escherichia coli [2]): 4 µg/mL; MIC (Klebsiella pneumoniae [17]): 64 µg/mL; MIC50 (Klebsiella pneumoniae [18]): 64 µg/mL; MIC90 (Klebsiella pneumoniae [18]): > 64 µg/mL; MIC (Escherichia coli [14]): 16 µg/mL; MIC50 (Klebsiella pneumoniae [15]): 32 µg/mL; MIC90 (Klebsiella pneumoniae [15]): > 64 µg/mL; MIC (Klebsiella pneumoniae [16]): 4 µg/mL; MIC50 (Escherichia coli [19]): 32 µg/mL; MIC90 (Escherichia coli [19]): > 64 µg/mL
CO/N=C(\C(=O)N[C@@H]1C(=O)N2C(C(=O)O)=C(CSc3nc(=O)c(O)nn3C)CS[C@H]12)c1csc(N)n1 [CEFTRIAXONE],2 µg/mL,8 µg/mL,1 µg/mL,> 32 µg/mL,> 32 µg/mL,8 µg/mL,> 32 µg/mL,> 32 µg/mL,> 32 µg/mL,> 32 µg/mL,> 32 µg/mL,> 32 µg/mL,> 32 µg/mL,> 32 µg/mL,> 32 µg/mL,2 µg/mL,> 32 µg/mL,> 32 µg/mL,8 µg/mL,32 µg/mL,MIC (Escherichia coli [2]): 4 µg/mL; MIC (Klebsiella pneumoniae [17]): 1 µg/mL; MIC50 (Klebsiella pneumoniae [18]): > 32 µg/mL; MIC90 (Klebsiella pneumoniae [18]): > 32 µg/mL; MIC (Escherichia coli [14]): 4 µg/mL; MIC50 (Klebsiella pneumoniae [15]): > 32 µg/mL; MIC90 (Klebsiella pneumoniae [15]): > 32 µg/mL; MIC (Klebsiella pneumoniae [16]): 2 µg/mL; MIC50 (Escherichia coli [19]): > 32 µg/mL; MIC90 (Escherichia coli [19]): > 32 µg/mL
C[C@@H](O)[C@H]1C(=O)N2C(C(=O)O)=C(SCCNC=N)C[C@H]12 [IMIPENEM ANHYDROUS],0.12 µg/mL,1 µg/mL,0.5 µg/mL,0.25 µg/mL,0.5 µg/mL,0.25 µg/mL,1 µg/mL,≤ 0.12 µg/mL,0.25 µg/mL,0.25 µg/mL,0.5 µg/mL,0.25 µg/mL,0.5 µg/mL,≤ 0.12 µg/mL,0.25 µg/mL,2 µg/mL,≤ 0.12 µg/mL,0.25 µg/mL,2 µg/mL,4 µg/mL,MIC (Escherichia coli [2]): 0.12 µg/mL; MIC (Klebsiella pneumoniae [17]): 0.5 µg/mL; MIC50 (Klebsiella pneumoniae [18]): 0.25 µg/mL; MIC90 (Klebsiella pneumoniae [18]): 0.5 µg/mL; MIC50 (Klebsiella pneumoniae [15]): 0.25 µg/mL; MIC90 (Klebsiella pneumoniae [15]): 1 µg/mL; MIC (Klebsiella pneumoniae [16]): 0.06 µg/mL; MIC50 (Escherichia coli [19]): ≤ 0.12 µg/mL; MIC90 (Escherichia coli [19]): 0.25 µg/mL
C[C@H]1COc2c(N3CCN(C)CC3)c(F)cc3c(=O)c(C(=O)O)cn1c23.C[C@H]1COc2c(N3CCN(C)CC3)c(F)cc3c(=O)c(C(=O)O)cn1c23.O [LEVOFLOXACIN],0.12 µg/mL,4 µg/mL,0.12 µg/mL,16 µg/mL,> 16 µg/mL,0.5 µg/mL,16 µg/mL,16 µg/mL,> 16 µg/mL,4 µg/mL,> 16 µg/mL,4 µg/mL,16 µg/mL,16 µg/mL,> 16 µg/mL,2 µg/mL,> 16 µg/mL,> 16 µg/mL,8 µg/mL,> 16 µg/mL,MIC50 (Klebsiella pneumoniae [18]): 0.5 µg/mL; MIC90 (Klebsiella pneumoniae [18]): > 16 µg/mL; MIC50 (Klebsiella pneumoniae [15]): 2 µg/mL; MIC90 (Klebsiella pneumoniae [15]): > 16 µg/mL; MIC (Klebsiella pneumoniae [16]): 2 µg/mL; MIC50 (Escherichia coli [19]): 16 µg/mL; MIC90 (Escherichia coli [19]): > 16 µg/mL
CN(C)c1ccc(O)c2c1C[C@H]1C[C@H]3[C@H](N(C)C)C(O)=C(C(N)=O)C(=O)[C@@]3(O)C(O)=C1C2=O [MINOCYCLINE],2 µg/mL,16 µg/mL,16 µg/mL,4 µg/mL,> 64 µg/mL,4 µg/mL,64 µg/mL,4 µg/mL,16 µg/mL,4 µg/mL,32 µg/mL,4 µg/mL,16 µg/mL,4 µg/mL,32 µg/mL,16 µg/mL,4 µg/mL,32 µg/mL,64 µg/mL,> 64 µg/mL,MIC (Escherichia coli [2]): 1 µg/mL; MIC (Klebsiella pneumoniae [17]): 4 µg/mL; MIC50 (Klebsiella pneumoniae [18]): 8 µg/mL; MIC90 (Klebsiella pneumoniae [18]): 64 µg/mL; MIC (Escherichia coli [14]): 2 µg/mL; MIC50 (Klebsiella pneumoniae [15]): 4 µg/mL; MIC90 (Klebsiella pneumoniae [15]): 64 µg/mL; MIC (Klebsiella pneumoniae [16]): 4 µg/mL; MIC50 (Escherichia coli [19]): 4 µg/mL; MIC90 (Escherichia coli [19]): 32 µg/mL
